From ChEMBL document CHEMBL4699498 (J Med Chem, 2020) come the findings set out here.

Molecules are shown by their SMILES. The source made the active and inactive calls. The calls are words filed in the database; no cut-off is given here. Bounds are passed on as bounds.

Data set [1] deals with CAPAN-1. Nature of the data set: Induction of DNA damage in human Capan1 cells assessed as increase in gammaH2AX foci formation incubated for 24 hrs by Western blot analysis. It counts as functional, cell-based. The following applies: dose microM 0.1-10, time 24.0 hrs. The gist of the method:
(§1)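 MDA-MB-436 (BRCA1-/-) or Capan-1 (BRCA2-/-) cells were treated 24 h at the indicated concentrations. Lysis was in RIPA buffer with protease inhibitors, and 20-30 μg protein was run on SDS-PAGE. Blots were probed for γH2AX, with β-tubulin as the loading control, and detected by ECL.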

Data set [2] is described as follows: Half-life in ICR mouse at 25 mg/kg, ip by LC-tandem mass spectrometry analysis. As to conditions: in vivo. The format is ADME, organism-based. The gist of the method: (§2)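 Female ICR mice (20-23 g, 6-7 weeks old, n = 3) received a single 25 mg/kg intraperitoneal dose formulated in 5% DMSO/15% Solutol HS15/80% D5W. Plasma was sampled at 0.5, 1, 2, 4, 6, 8 and 24 h and protein-precipitated with methanol. Compound was quantified by LC-MS/MS against a standard curve.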

The test system of data set [3] is CWR22R. The experiment in a line: Antiproliferation activity against human 22Rv1 assessed as cell growth inhibition incubated for 7 days by CCK-8 assay. It counts as functional, cell-based. As to conditions: time 7.0 day. The gist of the method:
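Cells were sub-cultured at least twice and seeded for 24 h before dosing. Compounds came from 10 mM DMSO stocks, given as 10 points of 3-fold serial dilution starting at 10-20 μM. Incubation was about 7 days (Capan-1 13 days) at 37 °C, 5% CO2. Read-out was CCK-8 absorbance at 450 nm, as % growth versus DMSO wells (duplicate wells). IC50 was fitted by nonlinear regression; three independent experiments.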

For data set [4], the system named is MDA-MB-436. The experiment in a line: Induction of DNA damage in human MDA-MB-436 cells assessed as increase in gammaH2AX foci formation incubated for 24 hrs by Western blot analysis. The format is functional, cell-based. As to conditions: dose microM 0.1-10, time 24.0 hrs. The gist of the method:
as §1
In general terms: Immunoblotting shows a protein as a band on a membrane.

Data set [5] is described as follows: Acute toxicity in Balb/c mouse assessed as weight loss at 25 to 50 mg/kg, ip administered 5 times a week for 3 weeks. The format is organism-based. As to conditions: in vivo, 504 h, dose 25-50 mg/kg. The gist of the method: (§3)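 Male BALB/c nude mice (5–6 weeks) received 5×10^6 Capan-1 cells s.c. in the right armpit. At a mean tumour volume of about 150 mm³, mice were randomised by tumour volume and body weight, 6 per group. Dosing was i.p. in 5% DMSO/20% PEG400/10% Cremophor EL/65% saline, once daily five times per week for 3 weeks. Body weight was measured 2–3 times weekly.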

In data set [6] the target is T1, Protein cereblon/Poly [ADP-ribose] polymerase 1 (Homo sapiens, UniProt P09874+Q96SW2). Nature of the data set: Protac activity at CRBN/PARP1 in human MDA-MB-436 cells assessed as induction of PARP1 degradation at 30 nM incubated for 24 hrs in presence of proteasome inhibitor MG132 by Western blot analysis.
Target sequence in this assay (P09874 2-1014 limits assumed): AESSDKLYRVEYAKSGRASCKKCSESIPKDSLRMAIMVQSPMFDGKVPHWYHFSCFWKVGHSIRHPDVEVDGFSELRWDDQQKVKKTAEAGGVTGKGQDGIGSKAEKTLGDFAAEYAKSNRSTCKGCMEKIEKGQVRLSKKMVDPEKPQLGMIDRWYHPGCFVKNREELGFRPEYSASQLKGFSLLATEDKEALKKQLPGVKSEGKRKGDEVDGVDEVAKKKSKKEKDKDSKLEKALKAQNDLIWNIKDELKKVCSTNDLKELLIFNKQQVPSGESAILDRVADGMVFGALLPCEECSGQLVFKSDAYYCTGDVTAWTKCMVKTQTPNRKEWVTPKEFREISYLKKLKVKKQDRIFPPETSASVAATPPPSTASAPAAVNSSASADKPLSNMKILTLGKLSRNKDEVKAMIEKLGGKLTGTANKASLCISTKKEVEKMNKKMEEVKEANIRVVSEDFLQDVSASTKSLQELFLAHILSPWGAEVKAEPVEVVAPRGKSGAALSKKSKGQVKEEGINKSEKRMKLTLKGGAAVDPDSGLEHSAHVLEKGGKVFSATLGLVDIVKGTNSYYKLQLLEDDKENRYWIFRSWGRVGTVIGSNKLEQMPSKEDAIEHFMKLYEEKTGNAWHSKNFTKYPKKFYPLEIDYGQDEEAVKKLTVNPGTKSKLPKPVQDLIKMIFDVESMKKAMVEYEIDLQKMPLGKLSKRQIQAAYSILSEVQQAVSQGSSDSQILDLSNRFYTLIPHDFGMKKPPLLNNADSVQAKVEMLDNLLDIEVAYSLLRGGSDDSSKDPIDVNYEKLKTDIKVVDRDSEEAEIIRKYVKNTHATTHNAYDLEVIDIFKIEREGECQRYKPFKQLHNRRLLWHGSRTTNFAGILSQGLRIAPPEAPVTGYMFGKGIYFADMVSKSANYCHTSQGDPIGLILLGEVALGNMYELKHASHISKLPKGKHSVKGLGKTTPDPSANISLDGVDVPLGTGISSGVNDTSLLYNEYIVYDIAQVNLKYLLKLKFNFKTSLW
Target sequence in this assay (Q96SW2 whole entry partner): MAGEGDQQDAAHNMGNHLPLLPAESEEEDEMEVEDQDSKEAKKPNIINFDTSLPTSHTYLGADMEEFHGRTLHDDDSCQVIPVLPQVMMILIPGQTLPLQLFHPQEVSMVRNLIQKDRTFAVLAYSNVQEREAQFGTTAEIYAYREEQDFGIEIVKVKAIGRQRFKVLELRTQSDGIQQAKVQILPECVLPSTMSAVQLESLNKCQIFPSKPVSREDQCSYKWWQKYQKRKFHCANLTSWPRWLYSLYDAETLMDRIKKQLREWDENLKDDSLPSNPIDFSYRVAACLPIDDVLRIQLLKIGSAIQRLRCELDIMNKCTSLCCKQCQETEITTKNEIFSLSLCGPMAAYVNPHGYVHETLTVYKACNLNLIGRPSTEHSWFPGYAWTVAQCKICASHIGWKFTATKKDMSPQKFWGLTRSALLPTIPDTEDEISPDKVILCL
Data set [7] is described as follows: Plasma concentration in ICR mouse at 25 mg/kg, ip at 24 hrs postinjection by LC-tandem mass spectrometry analysis. It counts as ADME, organism-based. An outline of the steps:
as §2

The target of data set [8] is T1, Protein cereblon/Poly [ADP-ribose] polymerase 1. Nature of the data set: Protac activity at CRBN/PARP1 in human SW-620 cells assessed as induction of PARP1 degradation at 30 nM incubated for 24 hrs in presence of 0.1 to 1 uM CRBN ligand pomalidomide by Western blot analysis. It counts as cell-based.
Target sequence in this assay (P09874 2-1014 limits assumed): as the sequence (P09874 2-1014 limits assumed) above
Target sequence in this assay (Q96SW2 whole entry partner): as the sequence (Q96SW2 whole entry partner) above
Data set [9] has the same target. Nature of the data set: Protac activity at CRBN/PARP1 in human MDA-MB-436 cells assessed as induction of PARP1 degradation at 100 nM measured after 5 days by Western blot analysis. The following applies: time 5.0 day. The format is cell-based. An outline of the steps:
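MDA-MB-436 cells kept at 100 nM for up to 5 days; PARP1 followed by western blot against β-tubulin.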
Target sequence in this assay (P09874 2-1014 limits assumed): as the sequence (P09874 2-1014 limits assumed) above
Target sequence in this assay (Q96SW2 whole entry partner): as the sequence (Q96SW2 whole entry partner) above

Data set [10] shares this target. Nature of the data set: Protac activity at CRBN/PARP1 in human MDA-MB-436 cells assessed as induction of PARP1 degradation at 30 nM incubated for 24 hrs in presence of 0.1 to 1 uM PARP1 inhibitor olaparib by Western blot analysis.
Target sequence in this assay (P09874 2-1014 limits assumed): as the sequence (P09874 2-1014 limits assumed) above
Target sequence in this assay (Q96SW2 whole entry partner): as the sequence (Q96SW2 whole entry partner) above
For data set [11] the target is unchanged. The experiment in a line: Protac activity at CRBN/PARP1 in human LNCaP cells assessed as induction of PARP1 degradation measured after 24 hrs by Western blot analysis. It counts as cell-based. An outline of the steps: (§4)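 Concentration-response over a wide range, 24 h exposure; PARP1 quantified by western blot and normalized to β-tubulin density; DC50 derived from two biologically independent experiments.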
Target sequence in this assay (P09874 whole entry): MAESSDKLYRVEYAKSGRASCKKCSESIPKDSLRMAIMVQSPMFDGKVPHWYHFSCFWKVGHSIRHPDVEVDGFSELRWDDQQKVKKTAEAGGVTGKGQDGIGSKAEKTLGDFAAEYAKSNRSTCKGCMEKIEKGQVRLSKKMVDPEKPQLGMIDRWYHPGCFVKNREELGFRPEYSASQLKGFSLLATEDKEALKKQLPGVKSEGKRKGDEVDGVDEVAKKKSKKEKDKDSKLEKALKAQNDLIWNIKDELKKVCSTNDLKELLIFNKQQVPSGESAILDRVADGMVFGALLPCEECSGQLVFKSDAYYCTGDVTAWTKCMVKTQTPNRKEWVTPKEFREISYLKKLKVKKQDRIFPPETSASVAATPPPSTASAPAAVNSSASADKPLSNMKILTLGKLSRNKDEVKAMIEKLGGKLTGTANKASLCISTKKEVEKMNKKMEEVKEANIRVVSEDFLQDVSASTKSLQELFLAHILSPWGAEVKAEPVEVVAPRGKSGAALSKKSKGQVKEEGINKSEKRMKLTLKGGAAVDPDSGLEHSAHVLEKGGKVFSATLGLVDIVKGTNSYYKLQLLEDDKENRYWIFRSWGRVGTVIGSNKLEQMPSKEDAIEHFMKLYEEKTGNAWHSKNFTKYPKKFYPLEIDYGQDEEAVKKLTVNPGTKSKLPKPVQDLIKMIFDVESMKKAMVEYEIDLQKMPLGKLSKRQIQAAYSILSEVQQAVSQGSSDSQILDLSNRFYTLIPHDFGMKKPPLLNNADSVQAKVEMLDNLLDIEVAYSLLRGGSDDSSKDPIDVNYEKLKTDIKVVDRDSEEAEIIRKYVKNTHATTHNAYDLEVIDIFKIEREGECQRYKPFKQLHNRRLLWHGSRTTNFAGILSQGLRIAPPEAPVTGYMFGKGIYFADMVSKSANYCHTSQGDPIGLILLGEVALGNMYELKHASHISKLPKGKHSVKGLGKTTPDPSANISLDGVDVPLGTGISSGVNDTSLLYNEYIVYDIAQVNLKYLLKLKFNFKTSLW
Target sequence in this assay (Q96SW2 whole entry): as the sequence (Q96SW2 whole entry partner) above

Data set [12] shares this target. The experiment in a line: Protac activity at CRBN/PARP1 in human Capan1 cells assessed as PARP1 protein degradation at 1 to 10 nM incubated for 24 hrs by western blot analysis. The format is cell-based. The following applies: CAPAN-1, dose nM 1-10, time 24.0 hrs. The gist of the method: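 Capan-1 cells were treated 24 h (1-1000 nM, or a wider dose range for DC50). Lysis was in RIPA buffer with protease inhibitors, and 20-30 μg protein was blotted. PARP1 was normalized to β-tubulin and to DMSO control, quantified by densitometry. DC50 came from two independent experiments.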
Target sequence in this assay (P09874 2-1014 limits assumed): as the sequence (P09874 2-1014 limits assumed) above
Target sequence in this assay (Q96SW2 whole entry partner): as the sequence (Q96SW2 whole entry partner) above

For data set [13] the target is unchanged. The experiment in a line: Protac activity at CRBN/PARP1 in human SW-620 cells assessed as induction of PARP1 degradation at 30 nM incubated for 24 hrs in presence of NEDD8-activating E1 enzyme inhibitor MLN4924 by Western blot analysis. It counts as cell-based.
Target sequence in this assay (P09874 2-1014 limits assumed): as the sequence (P09874 2-1014 limits assumed) above
Target sequence in this assay (Q96SW2 whole entry partner): as the sequence (Q96SW2 whole entry partner) above
For data set [14] the target is unchanged. Nature of the data set: Protac activity at CRBN/PARP1 in human MDA-MB-231 cells assessed as induction of PARP1 degradation measured after 24 hrs by Western blot analysis. It counts as cell-based. An outline of the steps:
as §4
Target sequence in this assay (P09874 whole entry): as the sequence (P09874 whole entry) above
Target sequence in this assay (Q96SW2 whole entry): as the sequence (Q96SW2 whole entry partner) above

Data set [15] has as its system NCM460. The experiment in a line: Cytotoxicity against human NCM460 cells assessed as reduction in cell viability incubated for 120 hrs by CCK-8 assay. It counts as cell-based. The following applies: ncm460, 120 h. Background: Formazan colour is commonly taken as a measure of viable cells.
A short description of data set [16]: Acute toxicity in Balb/c mouse assessed as lethality at 25 to 50 mg/kg, ip administered 5 times a week for 3 weeks. As to conditions: in vivo, 504 h. The format is organism-based. The gist of the method: as §3
In data set [17] the target is T1, Protein cereblon/Poly [ADP-ribose] polymerase 1. Nature of the data set: Protac activity at CRBN/PARP1 in human MDA-MB-436 cells assessed as induction of PARP1 degradation at 30 nM measured within 1 hr by Western blot analysis. It counts as cell-based. As to conditions: time hrs <=1. An outline of the steps:
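Time course at 30 nM in MDA-MB-436 or SW620 cells; PARP1 immunoblotted at successive time points, β-tubulin as loading control.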

Data set [18] has the same target. Nature of the data set: Protac activity at CRBN/PARP1 in human MDA-MB-436 cells assessed as induction of PARP1 degradation at 1 to 1000 nM incubated for 24 hrs by Western blot analysis. It counts as cell-based. The following applies: dose nM 1-1000, time 24.0 hrs. An outline of the steps:
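PARP1 immunoblot of MDA-MB-436 lysates after 24 h exposure at 1, 10, 100 and 1000 nM; RIPA lysis, 20-30 µg protein per lane, β-tubulin as loading control, band density normalized to DMSO control.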

Data set [19] shares this target. Nature of the data set: Protac activity at CRBN/PARP1 in human MDA-MB-436 cells assessed as induction of PARP1 degradation at 10 nM incubated for 24 hrs by Western blot analysis relative to control. The format is cell-based. An outline of the steps: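 MDA-MB-436 cells (RPMI-1640, 10% FBS) seeded 24 h, then exposed to compound at 1, 10, 100 and 1000 nM for 24 h. Lysates in RIPA with protease inhibitors, 20-30 µg protein by SDS-PAGE, PARP1 immunoblot with β-tubulin loading control; PARP1/β-tubulin ratio normalized to DMSO control set at 100.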

A word on the half-life: it is how long it takes for the measured level to halve. Usually DC50 stands for the midpoint of the concentration-degradation curve.

In the case of `O=C(CCCCCCCCCCC(=O)N1CCN(C(=O)c2cc(Cc3n[nH]c(=O)c4ccccc34)ccc2F)CC1)NCCNc1cccc2c1C(=O)N(C1CCC(=O)NC1=O)C2=O` (centres undefined), the Activity entry was “Dose-dependent effect” in data set [1]; “Dose-dependent effect” in data set [4]; “Non-Toxic” in data set [5]; “Non-Toxic” in data set [15]; “Non-Toxic” in [16]; greater than 99% in data set [19]. This molecule also had a half-life in data set [2] of 3.08 h. Besides, the result in data set [3], in data set [9], in data set [12], in [17] and in data set [18] was Active. In addition, the result in data set [6], in data set [8], in data set [10] and in data set [13] was inactive. The concentration at 24 h in data set [7] was greater than 10 nM. Further, the DC50 turned out to be 1.08 nM in data set [11] and 0.228 nM in [14].
